# Calls of active or inactive are those of the source. The rule behind the calls is not given here.
# Legend:
# 518A2 [1] = assay: Antiproliferative activity against human 518A2 cells after 72 hrs by MTT assay; format: functional, cell-based; conditions: for IC50: 518A2, 72 h
# In short: (§1)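 MTT read-out after 72 h of continuous exposure. Viability is expressed as percentage of viable cells relative to untreated controls. IC50 comes from dose-response curves. Values are means±SD of four independent experiments (two for some entries). DMSO was below 1%, with vehicle controls at equal DMSO. Precipitation was excluded spectrometrically and microscopically.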
# [2] = Solubility in tween80/ethanol (1:1) solution; format: physicochemical
# HT-29 [3] = assay: Antiproliferative activity against human HT-29 cells after 72 hrs by MTT assay; format: functional, cell-based; conditions: HT-29, 72 h; in short: as §1
# [4] = Antiproliferative activity against human A2780cis cells after 72 hrs by SRB assay; format: functional, cell-based
# In short: (§2)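 Ovarian A2780 and cisplatin-resistant A2780cis cells were exposed for 72 h and stained with SRB. IC50 comes from dose-response curves, as means±SD of three independent experiments. Final DMSO was below 1%, with matched vehicle controls.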
# PANC-1 = assay: Antiproliferative activity against human PANC1 cells after 72 hrs by MTT assay; format: functional, cell-based; conditions: PANC-1, 72 h; in short: as §1
# [5] = Antiproliferative activity against human KB-V1/Vbl cells after 72 hrs by MTT assay; format: functional, cell-based; in short: as §1
# [6] = Antiproliferative activity against human MCF7/Topo cells after 72 hrs by MTT assay; format: functional, cell-based; in short: as §1
# A2780 [7] = assay: Antiproliferative activity against human A2780 cells after 72 hrs by SRB assay; format: functional, cell-based; conditions: A2780, 72 h; in short: as §2
# HCT-116 = assay: Antiproliferative activity against human HCT116 cells after 72 hrs by MTT assay; format: functional, cell-based; conditions: HCT-116, 72 h; in short: as §1
# DLD-1 = assay: Antiproliferative activity against human DLD1 cells after 72 hrs by MTT assay; format: functional, cell-based; conditions: DLD-1, 72 h; in short: as §1
# EA.hy 926 [8] = assay: Antiproliferative activity against human EAhy926 cells after 72 hrs by MTT assay; format: functional, cell-based; conditions: EA.hy 926, 72 h; in short: as §1
# HT-29 [9] = assay: Cell cycle arrest in human HT-29 cells assessed as accumulation of cells at G2/M phase at 100 nM after 24 hrs by propidium iodide staining-based flow cytometric analysis (reference value: 11.4 +/- 1.4%); format: functional
# HT-29 [10] = assay: Cell cycle arrest in human HT-29 cells assessed as accumulation of cells at sub G1 phase at 100 nM after 24 hrs by propidium iodide staining-based flow cytometric analysis (reference value: 1.2 +/- 0.3%); format: functional
# HT-29 [11] = assay: Cell cycle arrest in human HT-29 cells assessed as accumulation of cells at G2/M phase at 350 nM after 24 hrs by propidium iodide staining-based flow cytometric analysis (reference value: 11.4 +/- 1.4%); format: functional
# HT-29 [12] = assay: Cell cycle arrest in human HT-29 cells assessed as accumulation of cells at sub G1 phase at 250 nM after 24 hrs by propidium iodide staining-based flow cytometric analysis (reference value: 1.2 +/- 0.3%); format: functional
# 518A2 [13] = assay: Induction of apoptosis in human 518A2 cells at 100 nM after 24 hrs by TUNEL assay relative to control; format: functional
# Chorioallantoic membrane [14] = assay: Antiangiogenic activity in Leghorn chicken embryo chorioallantoic membrane assessed as reduction in diameter of main blood vessel at 5 nmol after 24 hrs by light microscopic analysis; format: functional, tissue-based; conditions: Gallus gallus
# In short: (§3)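 Fertilized chicken eggs, CAM assay. Compound was applied topically into a small silicon foil ring placed on the CAM. The membrane and its extraembryonal blood vessels were monitored over 24 h, with observations at 6 h and 24 h post application.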
# Chorioallantoic membrane [15] = assay: Antiangiogenic activity in Leghorn chicken embryo chorioallantoic membrane assessed as induction of hemorrhages at 5 nmol after 24 hrs by light microscopic analysis; format: functional, tissue-based; conditions: Gallus gallus; in short: as §3
# Chorioallantoic membrane [16] = assay: Antiangiogenic activity in Leghorn chicken embryo chorioallantoic membrane assessed as disruption of smaller blood vessels at 5 nmol after 6 hrs by light microscopic analysis; format: functional, tissue-based; conditions: Gallus gallus; in short: as §3
# 518A2 [17] = assay: Antimigratory activity against human 518A2 cells at 50 nM after 48 hrs by wound healing assay; format: functional, cell-based
# HT-29 [18] = assay: Cell cycle arrest in human HT-29 cells assessed as accumulation of cells at G1 phase at 250 nM after 24 hrs by propidium iodide staining-based flow cytometric analysis (reference value: 75.1 +/- 1.1%); format: functional
# 518A2 [19] = assay: Effect on F-actin in human 518A2 cells assessed as thick stress fibers formation at 100 nM after 3 hrs by DAPI staining-based fluorescence microscopic analysis; format: cell-based
# In short: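 518A2 melanoma cells were treated with 100 nM for 3 h. Filamentous actin was fluorescence-labelled, nuclei were counterstained with DAPI, and the cells were imaged by fluorescence microscopy. Images come from two independent experiments.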
# HT-29 [20] = assay: Cell cycle arrest in human HT-29 cells assessed as accumulation of cells at S phase at 250 nM after 24 hrs by propidium iodide staining-based flow cytometric analysis (reference value: 12.3 +/- 0.4%); format: functional
# HT-29 [21] = assay: Cell cycle arrest in human HT-29 cells assessed as accumulation of cells at G1 phase at 350 nM after 24 hrs by propidium iodide staining-based flow cytometric analysis (reference value: 75.1 +/- 1.1%); format: functional
# A2780 [22] = assay: Antivascular activity against human A2780 cells xenografted in nude mouse assessed as tumor discoloration at 200 mg/kg administered on every other day and measured after 24 hrs; format: functional, organism-based; conditions: in the assay text read “administered as single dose” for “administered on every other day”
# In short: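 Mice bore A2780 tumor xenografts. Compound was formulated in tween80/ethanol (1:1) and injected as single doses. Tumors were inspected for discoloration as a sign of vascular disruption, and treated tumors were examined histologically for hemorrhage and necrosis.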
# HT-29 [23] = assay: Cell cycle arrest in human HT-29 cells assessed as accumulation of cells at G2/M phase at 250 nM after 24 hrs by propidium iodide staining-based flow cytometric analysis (reference value: 11.4 +/- 1.4%); format: functional
# HT-29 [24] = assay: Cell cycle arrest in human HT-29 cells assessed as accumulation of cells at S phase at 350 nM after 24 hrs by propidium iodide staining-based flow cytometric analysis (reference value: 12.3 +/- 0.4%); format: functional
# HT-29 [25] = assay: Cell cycle arrest in human HT-29 cells assessed as accumulation of cells at G1 phase at 100 nM after 24 hrs by propidium iodide staining-based flow cytometric analysis (reference value: 75.1 +/- 1.1%); format: functional
# HT-29 [26] = assay: Cell cycle arrest in human HT-29 cells assessed as accumulation of cells at sub G1 phase at 350 nM after 24 hrs by propidium iodide staining-based flow cytometric analysis (reference value: 1.2 +/- 0.3%); format: functional
# Chorioallantoic membrane [27] = assay: Antiangiogenic activity in Leghorn chicken embryo chorioallantoic membrane assessed as induction of hemorrhages at 5 nmol after 6 hrs by light microscopic analysis; format: functional, tissue-based; conditions: Gallus gallus; in short: as §3
# Tubulin (Homo sapiens) = Tubulin (Homo sapiens) (UniProt P68371+Q9H4B7+P0DPH7+P68366+Q13509+Q71U36+P04350+Q3ZCM7+P07437+P68363+Q9BQE3+Q6PEY2+Q13885+Q9BVA1+Q9BUF5); assay: Induction of microtubule disruption in human 518A2 cells at 100 nM after 3 hrs by DAPI staining-based fluorescence microscopic analysis; format: cell-based
# In short: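 Microtubule organization in 518A2 melanoma cells was checked by tubulin immunofluorescence staining after 3 h exposure to 100 nM, with DAPI as the nuclear counterstain. Images come from two independent experiments.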
# HT-29 [28] = assay: Cell cycle arrest in human HT-29 cells assessed as accumulation of cells at S phase at 100 nM after 24 hrs by propidium iodide staining-based flow cytometric analysis (reference value: 12.3 +/- 0.4%); format: functional
# Chorioallantoic membrane [29] = assay: Antiangiogenic activity in Leghorn chicken embryo chorioallantoic membrane assessed as effect on blood vessel length at 5 nmol after 6 hrs by light microscopic analysis; format: functional, tissue-based; conditions: Gallus gallus; in short: as §3
# Chorioallantoic membrane [30] = assay: Antiangiogenic activity in Leghorn chicken embryo chorioallantoic membrane assessed as reduction in blood vessel area at 5 nmol after 6 hrs by light microscopic analysis relative to control; format: functional, tissue-based; parameters: scale not given: the % may be the effect or the level left; conditions: Gallus gallus
# In short: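 The CAM assay was run with topical application into a silicon foil ring atop the CAM of fertilized chicken eggs. Area covered by blood vessels was quantified by fractal analysis relative to control.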
# Chorioallantoic membrane [31] = assay: Antiangiogenic activity in Leghorn chicken embryo chorioallantoic membrane assessed as disruption of smaller blood vessels at 5 nmol after 24 hrs by light microscopic analysis; format: functional, tissue-based; conditions: Gallus gallus; in short: as §3
# EA.hy 926 [32] = assay: Cytotoxicity against human EAhy926 cells at 100 nM after 24 hrs by MTT assay relative to control; format: cell-based; conditions: ea.hy 926, 24 h, 0.1 µM
# EA.hy 926 [33] = assay: Antiangiogenic activity against human EAhy926 cells assessed as inhibition of tube formation on matrigel at 100 nM after 24 hrs by light microscopic analysis; format: functional, cell-based
# In short: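 Ea.Hy926 endothelial hybrid cells were seeded on matrigel with compound and examined for tubular/cord-like network formation versus untreated controls. Viability under the same conditions was checked in parallel by MTT to exclude cytotoxic effects.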
smiles,measurement,setting,value
COc1c(I)cc(C2C(C#N)=C(N)Oc3c2ccc2ccccc32)cc1I (stereo not given),Activity,518A2 [1],Dose-dependent effect
same,IC50,518A2 [1],0.0371 µM
same,solubility,[2],Insoluble
same,IC50,HT-29 [3],0.0452 µM
same,IC50,[4],0.0182 µM
same,IC50,PANC-1,0.0131 µM
same,IC50,[5],0.0165 µM
same,IC50,[6],0.0228 µM
same,IC50,A2780 [7],0.0164 µM
same,IC50,HCT-116,0.0295 µM
same,IC50,DLD-1,0.015 µM
same,IC50,EA.hy 926 [8],0.0179 µM
COc1c(Cl)cc(C2C(C#N)=C(N)Oc3c2ccc2ccccc32)cc1Cl (stereo not given),Activity,518A2 [1],Dose-dependent effect
same,IC50,518A2 [1],0.0446 µM
same,solubility,[2],Insoluble
same,IC50,HT-29 [3],0.103 µM
same,IC50,[4],0.0192 µM
same,IC50,PANC-1,0.0279 µM
same,IC50,[5],0.0302 µM
same,IC50,[6],0.0299 µM
same,IC50,A2780 [7],0.0167 µM
same,IC50,HCT-116,0.0692 µM
same,IC50,DLD-1,0.059 µM
same,IC50,EA.hy 926 [8],0.0326 µM
N#CC1=C(N)Oc2c(ccc3ccccc23)C1c1cccc(C#N)c1 (stereo not given),Activity,HT-29 [9],19.7%
same,Activity,HT-29 [10],4.2%
same,Activity,518A2 [1],Dose-dependent effect
same,IC50,518A2 [1],< 0.0001 µM
same,Activity,HT-29 [11],13.3%
same,Activity,HT-29 [12],11.8%
same,Activity,518A2 [13],69.4%
same,Activity,Chorioallantoic membrane [14],Active
same,Activity,Chorioallantoic membrane [15],inactive
same,Activity,Chorioallantoic membrane [16],Active
same,Activity,518A2 [17],Active
same,Activity,HT-29 [18],59.6%
same,Activity,518A2 [19],Active
same,Activity,HT-29 [20],18.5%
same,Activity,HT-29 [21],60.5%
same,IC50,HT-29 [3],0.11 µM
same,IC50,[4],0.0179 µM
same,IC50,PANC-1,< 0.0001 µM
same,Activity,A2780 [22],inactive
same,IC50,[5],< 0.0001 µM
same,IC50,[6],0.00041 µM
same,IC50,A2780 [7],0.0148 µM
same,Activity,HT-29 [23],10.1%
same,Activity,HT-29 [24],15.6%
same,Activity,HT-29 [25],51%
same,Activity,HT-29 [26],10.6%
same,Activity,Chorioallantoic membrane [27],Active
same,Activity,Tubulin (Homo sapiens),Active
same,Activity,HT-29 [28],25.1%
same,Activity,Chorioallantoic membrane [29],Active
same,IC50,DLD-1,0.0026 µM
same,Activity,Chorioallantoic membrane [30],56%
same,IC50,EA.hy 926 [8],0.0043 µM
same,Activity,Chorioallantoic membrane [31],inactive
same,Activity,EA.hy 926 [32],> 68%
same,Activity,EA.hy 926 [33],Active

# Source: ChEMBL document CHEMBL4330063, “New naphthopyran analogues of LY290181 as potential tumor vascular-disrupting agents” (Eur J Med Chem, 2019)
